How the values were obtained:
Histone deacetylase 8 = target: T1, Histone deacetylase 8 (Homo sapiens, UniProt Q9BY41); experiment: Inhibition of human recombinant HDAC8 pre-incubated for 30 mins before Ac-Leu- Gly-Lys(Ac)-AMC substrate addition and measured after 90 mins by fluorescence based assay
T1 sequence (Q9BY41 whole entry): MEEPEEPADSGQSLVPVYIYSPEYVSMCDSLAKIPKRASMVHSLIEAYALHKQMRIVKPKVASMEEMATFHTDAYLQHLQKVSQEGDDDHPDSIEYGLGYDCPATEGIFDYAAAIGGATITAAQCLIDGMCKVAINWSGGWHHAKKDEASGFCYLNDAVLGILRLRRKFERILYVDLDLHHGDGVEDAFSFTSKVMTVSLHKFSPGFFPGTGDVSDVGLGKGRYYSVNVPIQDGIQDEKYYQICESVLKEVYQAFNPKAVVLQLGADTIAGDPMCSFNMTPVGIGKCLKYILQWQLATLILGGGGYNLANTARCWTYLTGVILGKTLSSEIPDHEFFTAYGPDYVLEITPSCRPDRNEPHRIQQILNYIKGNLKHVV

Histone deacetylase 2 = Histone deacetylase 2 (Homo sapiens, UniProt Q92769); experiment: Inhibition of human recombinant HDAC2 pre-incubated for 30 mins before Ac-Leu- Gly-Lys(Ac)-AMC substrate addition and measured after 90 mins by fluorescence based assay
Chain of Histone deacetylase 2 (Q92769 whole entry): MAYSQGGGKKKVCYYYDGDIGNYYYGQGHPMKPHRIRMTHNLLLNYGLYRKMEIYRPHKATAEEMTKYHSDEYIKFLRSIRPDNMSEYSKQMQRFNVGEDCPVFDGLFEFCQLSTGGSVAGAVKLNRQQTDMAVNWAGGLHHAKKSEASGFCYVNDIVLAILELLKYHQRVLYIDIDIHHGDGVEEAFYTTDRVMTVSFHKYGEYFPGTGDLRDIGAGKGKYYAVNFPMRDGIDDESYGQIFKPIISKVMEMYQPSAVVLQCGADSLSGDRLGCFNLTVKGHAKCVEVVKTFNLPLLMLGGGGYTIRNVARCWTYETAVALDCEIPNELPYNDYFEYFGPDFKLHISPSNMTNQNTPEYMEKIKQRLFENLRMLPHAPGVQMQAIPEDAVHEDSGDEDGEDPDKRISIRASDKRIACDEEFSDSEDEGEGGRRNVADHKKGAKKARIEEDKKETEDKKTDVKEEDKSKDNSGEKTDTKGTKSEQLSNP

Homo sapiens [1] = species on record: Homo sapiens; experiment: Selectivity index, ratio of IC50 for inhibition of human recombinant HDAC3 to IC50 for inhibition of human recombinant HDAC1
Homo sapiens [2] = species on record: Homo sapiens; experiment: Selectivity index, ratio of IC50 for inhibition of human recombinant HDAC2 to IC50 for inhibition of human recombinant HDAC1
Homo sapiens [3] = species on record: Homo sapiens; experiment: Selectivity index, ratio of IC50 for inhibition of human recombinant HDAC7 to IC50 for inhibition of human recombinant HDAC1
Method in brief: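 HDAC7 arm: 5 ng/mL recombinant human HDAC7 pre-incubated 15 min with inhibitor, then Ac-Leu-Gly-Lys(trifluoroAc)-AMC (20 µM) for 60 min at 37°C. Developer was trypsin with 10 μM SAHA, 15 min; fluorescence 350/460 nm. HDAC1 was run with 30 min pre-incubation, 12 µM Ac-Leu-Gly-Lys(Ac)-AMC, 90 min. Ratio of the HDAC7 IC50 to the HDAC1 IC50.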

Histone deacetylase 1 = Histone deacetylase 1 (Homo sapiens, UniProt Q13547); experiment: Inhibition of human recombinant HDAC1 pre-incubated for 30 mins before Ac-Leu- Gly-Lys(Ac)-AMC substrate addition and measured after 90 mins by fluorescence based assay
Chain of Histone deacetylase 1 (Q13547 whole entry): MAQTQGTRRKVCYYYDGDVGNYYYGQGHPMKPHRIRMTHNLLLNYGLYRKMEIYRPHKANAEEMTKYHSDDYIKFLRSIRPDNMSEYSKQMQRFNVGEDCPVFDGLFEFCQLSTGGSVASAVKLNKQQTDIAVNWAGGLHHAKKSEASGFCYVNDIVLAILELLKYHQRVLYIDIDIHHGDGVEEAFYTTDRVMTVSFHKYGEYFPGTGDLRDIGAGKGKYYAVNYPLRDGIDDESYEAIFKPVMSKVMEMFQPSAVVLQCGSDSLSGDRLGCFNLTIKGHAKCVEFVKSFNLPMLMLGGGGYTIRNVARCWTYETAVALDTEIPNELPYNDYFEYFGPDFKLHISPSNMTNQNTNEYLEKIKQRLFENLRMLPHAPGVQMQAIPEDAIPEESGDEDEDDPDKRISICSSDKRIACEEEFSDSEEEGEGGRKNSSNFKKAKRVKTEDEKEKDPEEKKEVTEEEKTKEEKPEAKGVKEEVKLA

Histone deacetylase 7 = target: T2, Histone deacetylase 7 (Homo sapiens, UniProt Q8WUI4); experiment: Inhibition of human recombinant HDAC7 pre-incubated for 15 mins before Ac-Leu-Gly-Lys(trifluroAc)-AMC substrate addition and measured after 60 mins by fluorescence based assay
T2 sequence (Q8WUI4 whole entry): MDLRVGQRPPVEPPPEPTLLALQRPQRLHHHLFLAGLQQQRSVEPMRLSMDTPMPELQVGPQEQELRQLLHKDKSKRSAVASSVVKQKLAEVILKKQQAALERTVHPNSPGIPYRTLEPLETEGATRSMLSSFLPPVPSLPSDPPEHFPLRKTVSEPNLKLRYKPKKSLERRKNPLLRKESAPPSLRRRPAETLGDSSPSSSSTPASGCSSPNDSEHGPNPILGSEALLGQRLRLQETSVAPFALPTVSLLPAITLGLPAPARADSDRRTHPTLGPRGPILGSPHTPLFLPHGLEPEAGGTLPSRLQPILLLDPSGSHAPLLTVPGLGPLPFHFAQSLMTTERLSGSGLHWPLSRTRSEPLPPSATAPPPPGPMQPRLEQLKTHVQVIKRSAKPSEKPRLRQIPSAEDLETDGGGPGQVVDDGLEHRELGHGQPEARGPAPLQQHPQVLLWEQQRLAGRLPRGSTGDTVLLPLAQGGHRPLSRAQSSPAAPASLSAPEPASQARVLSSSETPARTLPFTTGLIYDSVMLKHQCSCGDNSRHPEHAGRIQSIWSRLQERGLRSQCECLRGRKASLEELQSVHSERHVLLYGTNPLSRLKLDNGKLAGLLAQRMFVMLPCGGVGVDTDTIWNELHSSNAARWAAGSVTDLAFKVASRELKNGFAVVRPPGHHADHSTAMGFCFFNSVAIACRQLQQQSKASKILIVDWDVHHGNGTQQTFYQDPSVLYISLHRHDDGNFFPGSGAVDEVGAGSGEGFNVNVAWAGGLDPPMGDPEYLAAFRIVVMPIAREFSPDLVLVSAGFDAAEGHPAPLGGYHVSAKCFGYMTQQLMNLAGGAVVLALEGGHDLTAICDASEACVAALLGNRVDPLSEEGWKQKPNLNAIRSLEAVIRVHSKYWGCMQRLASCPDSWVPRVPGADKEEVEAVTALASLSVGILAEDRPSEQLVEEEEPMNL

Homo sapiens [4] = species on record: Homo sapiens; experiment: Selectivity index, ratio of IC50 for inhibition of human recombinant HDAC8 to IC50 for inhibition of human recombinant HDAC1
Histone deacetylase 3 = Histone deacetylase 3 (Homo sapiens, UniProt O15379); experiment: Inhibition of human recombinant HDAC3 pre-incubated for 30 mins before Ac-Leu- Gly-Lys(Ac)-AMC substrate addition and measured after 90 mins by fluorescence based assay
Chain of Histone deacetylase 3 (O15379 whole entry): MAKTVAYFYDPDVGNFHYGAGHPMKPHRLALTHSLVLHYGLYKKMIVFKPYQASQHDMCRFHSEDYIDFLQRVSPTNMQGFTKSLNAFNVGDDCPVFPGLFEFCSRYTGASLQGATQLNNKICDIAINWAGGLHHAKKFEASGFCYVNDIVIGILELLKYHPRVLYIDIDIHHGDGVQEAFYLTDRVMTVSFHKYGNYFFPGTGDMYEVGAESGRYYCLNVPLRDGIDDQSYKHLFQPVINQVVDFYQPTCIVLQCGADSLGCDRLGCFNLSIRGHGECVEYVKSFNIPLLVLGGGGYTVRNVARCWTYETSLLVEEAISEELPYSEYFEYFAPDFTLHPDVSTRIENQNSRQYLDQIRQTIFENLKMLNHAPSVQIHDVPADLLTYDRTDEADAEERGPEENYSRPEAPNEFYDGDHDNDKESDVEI

IC50 (Histone deacetylase 8): 89 nM | IC50 (Histone deacetylase 2): 49 nM | Ratio IC50 (Homo sapiens [1]): 2 to 3 | Ratio IC50 (Homo sapiens [2]): 5 to 12 | Ratio IC50 (Homo sapiens [3]): 140 to 600 | IC50 (Histone deacetylase 1): 4 nM | IC50 (Histone deacetylase 7): 2500 nM | Ratio IC50 (Homo sapiens [4]): 14 to 61 | IC50 (Histone deacetylase 3): 9 nM
SMILES: CN(C)c1ccc(C2(C(=O)Nc3ccc(C(=O)NO)cc3)CCCC2)cc1
